Test results taken from ChEMBL document CHEMBL1141286, “Benzochromenones from the marine crinoid Comantheria rotula inhibit hypoxia-inducible factor-1 (HIF-1) in cell-based reporter assays and differentially suppress the growth of certain tumor cell lines” (J Nat Prod, 2007).

system: HCT-116; test: Growth inhibition of human HCT116 cells; format: functional; settings: not given

Q: With `CCCc1cc(=O)c2c(OC)c3c(OC)cc(OC)cc3cc2o1` as the compound, how does the GI50 read?
A: 42.7 µM

same assay, conditions: read-out: Log LC50 (the source's name) (converted)

Q: Which CC50 does the source give for `CCCc1cc(=O)c2c(OC)c3c(OC)cc(OC)cc3cc2o1` here?
A: 34.7 µM

same assay, conditions: read-out: Log TGI (converted)

Q: Which TGI does the source give for `CCCc1cc(=O)c2c(OC)c3c(OC)cc(OC)cc3cc2o1` here?
A: > 100 µM

system: NCI-H522; test: Growth inhibition of human NCI-H522 cells; format: functional; settings: not given

Q: Which GI50 does the source give for `CCCc1cc(=O)c2c(OC)c3c(OC)cc(OC)cc3cc2o1` here?
A: 32.4 µM

same assay, conditions: read-out: Log LC50 (the source's name) (converted)

Q: With `CCCc1cc(=O)c2c(OC)c3c(OC)cc(OC)cc3cc2o1` as the compound, how does the CC50 read?
A: > 100 µM

same assay, conditions: read-out: Log TGI (converted)

Q: Which TGI does the source give for `CCCc1cc(=O)c2c(OC)c3c(OC)cc(OC)cc3cc2o1` here?
A: > 100 µM

system: CCRF-CEM; test: Growth inhibition of human CCRF-CEM cells; format: functional; settings: not given

Q: For `CCCc1cc(=O)c2c(OC)c3c(OC)cc(OC)cc3cc2o1`, which GI50 is on record?
A: 58.9 µM

Q: And the LC50?
A: > 100 µM

same assay, conditions: read-out: Log TGI (converted)

Q: Which TGI does the source give for `CCCc1cc(=O)c2c(OC)c3c(OC)cc(OC)cc3cc2o1` here?
A: 100 µM

system: SF-295; test: Growth inhibition of human SF295 cells; format: functional; settings: not given

Q: Which results are given for `CCCc1cc(=O)c2c(OC)c3c(OC)cc(OC)cc3cc2o1`?
A: GI50: 53.7 µM; LC50: > 100 µM

same assay, conditions: read-out: Log TGI (converted)

Q: For `CCCc1cc(=O)c2c(OC)c3c(OC)cc(OC)cc3cc2o1`, which TGI is on record?
A: > 100 µM

system: OVCAR-8; test: Growth inhibition of human OVACAR8 cells; format: functional; settings: not given

Q: Which GI50 does the source give for `CCCc1cc(=O)c2c(OC)c3c(OC)cc(OC)cc3cc2o1` here?
A: > 100 µM

Q: What about the LC50 of the same compound?
A: > 100 µM

same assay, conditions: read-out: Log TGI (converted)

Q: With `CCCc1cc(=O)c2c(OC)c3c(OC)cc(OC)cc3cc2o1` as the compound, how does the TGI read?
A: > 100 µM

system: M14; test: Growth inhibition of human M14 cells; format: functional; settings: not given

Q: With `CCCc1cc(=O)c2c(OC)c3c(OC)cc(OC)cc3cc2o1` as the compound, how does the GI50 read?
A: 67.6 µM

Q: What about the LC50 (50% lethal concentration) of the same compound?
A: 34.7 µM

same assay, conditions: read-out: Log TGI (converted)

Q: With `CCCc1cc(=O)c2c(OC)c3c(OC)cc(OC)cc3cc2o1` as the compound, how does the TGI read?
A: > 100 µM

system: not listed separately; test: Inhibition of 1,10-phenanthroline-induced HIF1 activation in T47D cells by TK-luciferase assay; format: cell-based; settings: Homo sapiens
How it was run: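 HIF-1 reporter (pHRE-TK-Luc) assays in transfected PC-3 or T47D cells; HIF-1 induced by hypoxia or by the hypoxia mimetic 1,10-phenanthroline (10 μM); compounds at half-log concentrations; luciferase activity measured; IC50 from experiments in triplicate.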

Q: Which IC50 does the source give for `CCCc1cc(=O)c2c(OC)c3c(OC)cc(OC)cc3cc2o1` here?
A: 2000 nM

system: RXF 393; test: Growth inhibition of human RXF393 cells; format: functional; settings: not given

Q: For `CCCc1cc(=O)c2c(OC)c3c(OC)cc(OC)cc3cc2o1`, which GI50 is on record?
A: > 100 µM

Q: And the LC50?
A: > 100 µM

same assay, conditions: read-out: Log TGI (converted)

Q: With `CCCc1cc(=O)c2c(OC)c3c(OC)cc(OC)cc3cc2o1` as the compound, how does the TGI read?
A: > 100 µM

system: OVCAR-5; test: Growth inhibition of human OVACAR5 cells; format: functional; settings: not given

Q: For `CCCc1cc(=O)c2c(OC)c3c(OC)cc(OC)cc3cc2o1`, which GI50 is on record?
A: > 100 µM

Q: What about the LC50 of the same compound?
A: > 100 µM

same assay, conditions: read-out: Log TGI (converted)

Q: Which TGI does the source give for `CCCc1cc(=O)c2c(OC)c3c(OC)cc(OC)cc3cc2o1` here?
A: > 100 µM

system: TK-10; test: Growth inhibition of human TK10 cells; format: functional; settings: not given

Q: Which GI50 does the source give for `CCCc1cc(=O)c2c(OC)c3c(OC)cc(OC)cc3cc2o1` here?
A: 37.2 µM

Q: And the LC50?
A: > 100 µM

same assay, conditions: read-out: Log TGI (converted)

Q: Which TGI does the source give for `CCCc1cc(=O)c2c(OC)c3c(OC)cc(OC)cc3cc2o1` here?
A: > 100 µM

system: not listed separately; test: Growth inhibition of human OVACAR3 cells; format: functional; settings: not given

Q: For `CCCc1cc(=O)c2c(OC)c3c(OC)cc(OC)cc3cc2o1`, which GI50 is on record?
A: 38.9 µM

same assay, conditions: read-out: Log LC50 (the source's name) (converted)

Q: For `CCCc1cc(=O)c2c(OC)c3c(OC)cc(OC)cc3cc2o1`, which CC50 is on record?
A: > 100 µM

same assay, conditions: read-out: Log TGI (converted)

Q: With `CCCc1cc(=O)c2c(OC)c3c(OC)cc(OC)cc3cc2o1` as the compound, how does the TGI read?
A: > 100 µM

system: NCI-H226; test: Growth inhibition of human NCI-H226 cells; format: functional; settings: not given

Q: With `CCCc1cc(=O)c2c(OC)c3c(OC)cc(OC)cc3cc2o1` as the compound, how does the GI50 read?
A: > 100 µM

same assay, conditions: read-out: Log LC50 (the source's name) (converted)

Q: With `CCCc1cc(=O)c2c(OC)c3c(OC)cc(OC)cc3cc2o1` as the compound, how does the CC50 read?
A: > 100 µM

same assay, conditions: read-out: Log TGI (converted)

Q: With `CCCc1cc(=O)c2c(OC)c3c(OC)cc(OC)cc3cc2o1` as the compound, how does the TGI read?
A: > 100 µM

system: KM12; test: Growth inhibition of human KM12 cells; format: functional; settings: not given

Q: For `CCCc1cc(=O)c2c(OC)c3c(OC)cc(OC)cc3cc2o1`, which GI50 is on record?
A: 87.1 µM
